Data set [1] has as its system Plasma. As to the kind of experiment: Drug metabolism in Sprague-Dawley rat plasma assessed as nicotinuric acid levels at 100 mg/kg, po administered as single dose after 6 hrs by LC/MS/MS analysis. Type of data set: ADME, organism-based. The conditions noted are these: in vivo. Put shortly:
(§1)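 Single oral dose to Sprague Dawley rats; plasma collected at 0.25, 0.5, 1, 2, 4 and 6 hr; analytes in plasma quantified by LC/MS/MS.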

Data set [2] is described as follows: Drug uptake in Sprague-Dawley rat intestine at 300 mg/kg, qd administered through oral gavage for 7 days measured 2 hrs post last dose by LC/MS/MS analysis. It counts as ADME, organism-based. The conditions noted are these: read-out: Drug uptake.
Data set [3] deals with Plasma. The experiment in a line: Drug metabolism in Sprague-Dawley rat plasma assessed as niacin linker metabolite N-(2-aminoethyl)nicotinamide formation at 300 mg/kg, qd administered through oral gavage for 7 days measured 2 hrs post last dose by LC/MS/MS analysis. It counts as ADME, organism-based. The conditions noted are these: in vivo.
The next data set deals with Liver. The experiment in a line: Drug metabolism in Sprague-Dawley rat liver assessed as linker EPA metabolite (5Z,8Z,11Z,14Z,17Z)-N-(2-aminoethyl)icosa-5,8,11,14,17-pentaenamide formation at 300 mg/kg, qd administered through oral gavage for 7 days measured 2 hrs post last dose by LC/MS/MS analysis. Type of data set: ADME, organism-based. The conditions noted are these: in vivo.

For data set [4], the target named is T1, Sterol regulatory element-binding protein 2 (Homo sapiens) (UniProt Q12772).
T1 sequence (whole entry): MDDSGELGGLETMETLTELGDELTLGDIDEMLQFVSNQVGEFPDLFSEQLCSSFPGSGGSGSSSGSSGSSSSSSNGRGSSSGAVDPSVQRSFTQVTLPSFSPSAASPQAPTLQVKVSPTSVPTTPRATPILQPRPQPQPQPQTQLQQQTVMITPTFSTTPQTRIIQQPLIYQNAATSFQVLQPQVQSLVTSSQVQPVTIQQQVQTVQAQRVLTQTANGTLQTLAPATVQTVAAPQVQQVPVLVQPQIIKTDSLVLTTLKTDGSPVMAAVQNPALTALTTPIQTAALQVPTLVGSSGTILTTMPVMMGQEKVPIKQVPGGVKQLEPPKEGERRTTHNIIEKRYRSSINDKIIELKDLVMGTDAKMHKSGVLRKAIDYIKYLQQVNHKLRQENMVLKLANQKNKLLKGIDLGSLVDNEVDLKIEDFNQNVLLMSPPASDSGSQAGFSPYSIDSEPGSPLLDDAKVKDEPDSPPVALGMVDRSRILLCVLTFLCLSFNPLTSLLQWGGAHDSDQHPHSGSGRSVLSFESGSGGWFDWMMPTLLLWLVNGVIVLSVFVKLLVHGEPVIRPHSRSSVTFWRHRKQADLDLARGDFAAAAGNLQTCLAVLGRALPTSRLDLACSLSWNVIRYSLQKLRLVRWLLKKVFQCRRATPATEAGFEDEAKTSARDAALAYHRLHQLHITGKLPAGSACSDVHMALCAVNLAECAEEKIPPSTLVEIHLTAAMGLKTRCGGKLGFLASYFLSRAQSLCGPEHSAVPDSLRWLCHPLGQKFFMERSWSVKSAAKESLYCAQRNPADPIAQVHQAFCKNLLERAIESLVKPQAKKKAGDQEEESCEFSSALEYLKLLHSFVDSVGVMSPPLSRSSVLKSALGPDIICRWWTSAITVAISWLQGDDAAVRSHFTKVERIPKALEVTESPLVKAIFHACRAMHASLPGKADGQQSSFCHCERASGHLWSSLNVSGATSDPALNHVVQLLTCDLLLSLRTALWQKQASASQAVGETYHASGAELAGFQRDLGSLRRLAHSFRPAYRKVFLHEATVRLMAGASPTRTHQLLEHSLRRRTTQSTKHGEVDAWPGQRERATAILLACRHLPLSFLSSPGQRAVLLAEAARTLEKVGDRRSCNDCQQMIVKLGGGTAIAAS
The experiment in a line: Inhibition of SREBP2 in human HepG2 cells assessed as downregulation of PCSK9 mRNA expression by RT-PCR analysis. It counts as cell-based.

In data set [5] the test system is Mus musculus. The experiment in a line: Inhibition of LDL cholesterol levels in po dosed ApoE*3-Leiden mouse plasma administered for 16 weeks. It counts as functional, organism-based. Put shortly: (§2)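 Transgenic ApoE*3-Leiden mice on high-cholesterol Western-type diet dosed over 16 weeks; plasma PCSK9, total cholesterol, triglycerides and lipoprotein profile (VLDL, LDL) assessed at study end.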

Data set [6] deals with Mus musculus. As to the kind of experiment: Inhibition of VLDL cholesterol levels in po dosed ApoE*3-Leiden mouse plasma administered for 16 weeks. It counts as functional, organism-based. In outline:
as §2

Data set [7] deals with Plasma. The experiment in a line: Metabolic stability in human plasma at 5 uM up to 2 hrs by LC-MS-MS analysis. It counts as ADME, cell-free. In outline:
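Plasma from each species diluted to 50% with 0.05 M PBS pH 7.4 and prewarmed to 37 °C; compound added at 5 µM final (from DMSO stock diluted in MeOH); triplicate incubations at 37 °C, sampled at 0, 30, 60, 120 min, quenched with acetonitrile containing internal standard, centrifuged, analysed by LC/MS/MS.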

In data set [8] the target is T1, Sterol regulatory element-binding protein 2 (Homo sapiens). The experiment in a line: Inhibition of SREBP2 maturation in human HepG2 cells at 25 to 50 uM after overnight incubation by immunoblot analysis. It counts as cell-based. In outline:
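Human HepG2 cells incubated with compound (25 and 50 µM), alone or together with 10 µM atorvastatin; mature SREBP-2 protein level assessed.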
(In general: A western blot detects proteins with antibodies after separation by electrophoresis.)

Data set [9] can be described thus: Cmax in Sprague-Dawley rat at 100 mg/kg, po administered as single dose measured up to 6 hrs post dose by LC/MS/MS analysis. Type of data set: ADME, organism-based. Also noted: dose 100 mg/kg, route oral. The conditions noted are these: in vivo. In outline: as §1
A short description of data set [10]: Drug metabolism in Sprague-Dawley rat epididymal fat assessed as salicyluric acid formation at 300 mg/kg, po administered for 14 days followed by 7 day washout cycle measured on day 21. The conditions noted are these: in vivo. Type of data set: ADME, organism-based, Epididymal fat pad.
Data set [11] is described as follows: Cmax in Sprague-Dawley rat at 300 mg/kg, po measured up to 24 hrs post dose. It counts as ADME, organism-based. Also noted: dose 300 mg/kg, route oral. The conditions noted are these: in vivo. In outline: (§3)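 Single oral dose of 300 mg/kg to Sprague Dawley rats. Plasma collected at 0, 0.5, 1, 2, 4, 8 and 24 hr. Analytes were the parent, the salicylate-linker and linker-DHA metabolites, salicylic acid and salicyluric acid; Cmax and AUClast derived.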

For another data set, the system named is Rattus norvegicus. The experiment in a line: Cmax in Sprague-Dawley rat assessed as salicylate-linker metabolite N-(2-aminoethyl)-2-hydroxy-benzamide at 300 mg/kg, po measured up to 24 hrs post dose. Also noted: dose 300 mg/kg, route oral. The conditions noted are these: in vivo. Type of data set: ADME, organism-based. Put shortly:
as §3

Data set [12] is described as follows: Drug metabolism in Sprague-Dawley rat epididymal fat assessed as salicyluric acid formation at 300 mg/kg, po administered for 7 days measured 4 hrs post dose on day 7. It counts as ADME, organism-based, Epididymal fat pad. The conditions noted are these: in vivo. In outline: (§4)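 Male Sprague Dawley rats, groups of 4, dosed orally at 300 mg/kg once daily for 14 days. Animals killed on days 1, 3, 7 and 14, with plasma, brain, epididymal fat, liver and muscle taken 4 hr after dosing. Parent, salicylic acid and salicyluric acid were measured.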

Data set [13] in a line: Inhibition of NFkappaB in mouse RAW264.7 cells preincubated for 2 hrs followed by LPS addition for 3 hrs by luciferase reporter gene assay relative to control. It counts as cell-based.
The nature of data set [14]: Drug uptake in Sprague-Dawley rat liver at 300 mg/kg, po administered for 7 days measured 4 hrs post dose on day 7. It counts as ADME, organism-based. The conditions noted are these: read-out: Drug uptake. In outline:
as §4

The subject of data set [15] is Plasma. The experiment in a line: Drug metabolism in Sprague-Dawley rat plasma assessed as salicylic acid formation at 300 mg/kg, po measured up to 24 hrs post dose. The conditions noted are these: in vivo. Type of data set: ADME, organism-based. In outline:
as §3

Data set [16] deals with Plasma. As to the kind of experiment: Drug uptake in Sprague-Dawley rat plasma at 300 mg/kg, po administered for 14 days followed by 7 day washout cycle measured on day 21. It counts as ADME, organism-based. The conditions noted are these: in vivo.
A short description of data set [17]: Drug metabolism in Sprague-Dawley rat epididymal fat assessed as salicylic acid formation at 300 mg/kg, po administered for 14 days followed by 7 day washout cycle measured on day 21. It counts as ADME, organism-based, Epididymal fat pad. The conditions noted are these: in vivo.

The source made the active and inactive calls. The rule behind the calls is not given here. Some results are limits rather than exact numbers.

Here are results for two compounds from ChEMBL document CHEMBL3785029, “Synthesis and Characterization of Fatty Acid Conjugates of Niacin and Salicylic Acid” (J Med Chem, 2016).

In general, Cmax refers to the peak of the concentration-time curve. Turning to `CC/C=C\C/C=C\C/C=C\C/C=C\C/C=C\CCCC(=O)NCCNC(=O)c1cccnc1`, the values for the Drug metabolism with Plasma [1], with Plasma [3] and with Liver were > 200 ng/mL, 2296 ng/mL and 8.7 ng/g, respectively. For the same compound, the concentration at 2 h in data set [2] was 6750 ng/g. The inhibition entry in data set [4] and in data set [8] was “Dose-dependent effect” each time. Also, the inhibition result with Mus musculus [5] and in the data set with Mus musculus [6] was “Active” each time. For the same compound, in the data set with Plasma [7], the Stability entry is “Stable”. The same compound displayed a maximum concentration (Cmax) in data set [9] of 212 ng/mL.
By IC50 is commonly meant the midpoint of a concentration-inhibition curve. Read a high IC50 as weaker potency. As to `CC/C=C\C/C=C\C/C=C\C/C=C\C/C=C\C/C=C\CCC(=O)NCCNC(=O)c1ccccc1O` [EDASALONEXENT], the Drug metabolism result is “metabolite_notdetected” in [10], 203.71 ng/g in [12], “metabolite_detected” in the data set with Plasma [15] and “metabolite_notdetected” in data set [17]. Further, the maximum concentration (Cmax) in data set [11] was found to be 477 ng/mL; in the data set on Rattus norvegicus it was 484 ng/mL. The compound further displayed a half-maximal inhibitory concentration (IC50) in data set [13] of 25.4 µM. In addition, the concentration at 4 h in data set [14] turned out to be 331 ng/g. Also, in the data set with Plasma [16], the Drug uptake result is given as “Not Active”.
